Screening results from PubChem.
The list is not random: actives were taken first. Their share in the collection is about 1.7%.
CSN inh: CSN deneddylation inhibition; Q92905; Purified CSN, SCF-Nedd8-OG deneddylation, fluorescence polarization; inhibition, % at 12.5 µM; actives 0.38% (n = 360,000);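 active = pattern-corrected inhibition above about 35%, with an unprinted fluorescence ratio check between 0.5 and 1.5, limit read from the data, passing the limit was not always enough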
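Test system: purified human Csn5 enzyme expressed in HEK293T cells. Amount: 0.24 nM enzyme. Reagent: SCFSkp2-Nedd8OG substrate at 10 nM final. Schedule: 90 min incubation of compound, enzyme and substrate at room temperature. Detection: fluorescence polarization. Read-out: % inhibition of substrate cleavage by Csn5.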
Rpn11 block: blocks the human proteasome subunit Rpn11; human 26S proteasome, Ub4-pepOG fluorescence polarization; 20S core pre-blocked with epoxomicin; O00487; actives 0.59% (n = 360,000); inhibition, % at 20 µM; AID 588493;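 active = inhibition at 20 µM, scaled to each plate's controls, above about 33%, limit read from the data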
IDE cell inh: inhibits human insulin-degrading enzyme in HEK cells | inhibition, % at 5.59 µM | actives 0.41% (n = 320,000) | FAbetaB cleavage, fluorescence polarization | AID 434962 | P14735;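 active = percent inhibition above the average of all tested compounds plus 3 SD, set per screening campaign, cut at about 16% in these data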;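 note: IDE supplied by intact live HEK cells; FP after avidin binding of uncleaved biotin substrate so inhibition keeps polarization high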
IDE cell activ: IDE (human) activation, cell-based; P14735; HEK cells, FAbeta-B cleavage, fluorescence polarization; 0% vehicle, 100% cell-free pure enzyme wells; activation, % at 5.96 µM; actives 0.073% (n = 340,000); AID 493087;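 active = activation above the mean of all tested compounds plus 3 SD, set per screening campaign, cut at about 17% in these data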
HNF4A DNA FP: change in binding of human HNF4 alpha to DNA | actives 0.3% (n = 360,000) | P41235 | AID 1224865 | HNF4a-FITC DNA binding, fluorescence polarization, 1 h | activity change, % at 10 µM; in the data active = activity change above about 30%, passing the limit was not always enough
Target sequence (P41235 whole entry, looked up): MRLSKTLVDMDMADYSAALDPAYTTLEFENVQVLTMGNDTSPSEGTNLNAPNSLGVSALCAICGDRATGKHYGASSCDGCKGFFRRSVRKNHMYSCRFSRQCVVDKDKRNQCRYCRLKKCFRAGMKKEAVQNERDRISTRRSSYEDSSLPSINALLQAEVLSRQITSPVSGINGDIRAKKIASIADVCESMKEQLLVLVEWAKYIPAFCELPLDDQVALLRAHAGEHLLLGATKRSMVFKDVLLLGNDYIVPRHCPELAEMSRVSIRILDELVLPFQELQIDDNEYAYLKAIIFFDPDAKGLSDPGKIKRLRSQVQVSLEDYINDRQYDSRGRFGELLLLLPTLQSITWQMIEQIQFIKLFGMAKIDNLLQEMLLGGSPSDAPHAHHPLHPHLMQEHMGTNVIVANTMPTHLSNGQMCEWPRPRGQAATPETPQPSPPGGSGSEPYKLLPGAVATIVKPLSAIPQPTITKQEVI
TPT1 inh: blocks Candida albicans tRNA 2'-phosphotransferase | recombinant caTPT1, FP RNA substrate dephosphorylation | inhibition, % at 5 µM | actives 0.81% (n = 300,000);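 active = inhibition above the mean of all tested compounds plus 3 SD, set per screening campaign, cut at about 24% in these data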
IDE cell inh cf: cellular human IDE inhibition, confirmation; shares compounds with IDE cell inh; HEK cells, FAbetaB cleavage, fluorescence polarization; inhibition, % at 5.59 µM; actives 51% (n = 1,200); AID 435028;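 active = mean inhibition across triplicate wells above the cutoff set by the earlier primary insulin-degrading enzyme screen, cut at about 16% in these data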
HEK293 tox: HEK cell cytotoxicity, counter-screen for IDE inhibitors. shares compounds with IDE cell inh. HEK293 cytotoxicity, ATP luminescence. inhibition, % at 5.59 µM. actives 28% (n = 1,200). AID 449730; in the data active = inhibition above about 22%
FP fluor counter: fluorescent artifact in IDE inhibitor FP assay. shares compounds with IDE cell inh. IC50, µM. 30 tested, under 10 active. FP counterscreen for fluorescent artifacts, IDE probe project; call rule not given here
Large screens that a line does not name were inactive (follow-up assays come after a bar, where shown).

CCCCCCn1c(=O)[nH]c2nc3cc(N)ccc3nc2c1=O	IDE cell inh 68.6 (no result: CSN inh, Rpn11 block, IDE cell activ, HNF4A DNA FP) | IDE cell inh cf 92.8 | HEK293 tox inactive
CC(=O)Nc1ccc(C2=NNC(=Nc3ccc(S(=O)(=O)N4CCOCC4)cc3)SC2)cc1	IDE cell inh 21.7 | IDE cell inh cf inactive | HEK293 tox inactive
CC(C)c1ccc(NC(=O)CSc2nnc(CN3CCOCC3)n2C)cc1	IDE cell inh 17.2 | IDE cell inh cf inactive | HEK293 tox inactive
Cc1ccc(NC(=O)CSc2nnc(CN3CCOCC3)n2C)cc1C	IDE cell inh 19.0 | IDE cell inh cf 18.4 | HEK293 tox inactive
CCC/C(C#CCCN1C(=O)c2ccccc2C1=O)=C1/c2ccccc2C(=O)N1c1ccccc1	none (no result: TPT1 inh)
CCCC[n+]1c(C)sc2cc(OC)ccc21	IDE cell inh 18.0 | IDE cell inh cf inactive | HEK293 tox inactive
CCCCC(=O)N1CCN(c2nc3ccc(Br)cc3s2)CC1	IDE cell inh 24.8 | IDE cell inh cf inactive | HEK293 tox 41.9
O=S(=O)(c1ccc(Br)s1)N1CCC2(CC1)OCCO2	none
CCc1cccc(N(CC(=O)NC2CCCCC2)C(=O)c2csnn2)c1	none
COc1ccccc1CN1C[C@@H]2C[C@@H](c3ccc4nsnc4c3)N3CCC[C@@]23C1=O	IDE cell inh 19.4 | IDE cell inh cf inactive | HEK293 tox inactive
S=C(Nc1ccccc1)Nc1nc2ccccc2n1CCOc1ccccc1	IDE cell inh 28.5 | IDE cell inh cf 18.1 | HEK293 tox inactive
COc1cc(OC)cc(C(=O)NNC(=S)NCc2ccco2)c1	none
CC(C)(C)NC(=O)C(c1ccc(O)cc1)N(C(=O)Cn1nnc(-c2ccc(F)cc2)n1)c1ccccc1F (stereo not given)	none
CC(=O)NCCNc1nc2cc(-c3ccc(Cl)cc3C)sc2c(=O)n1C	none (no result: IDE cell inh, IDE cell activ, TPT1 inh)
O=C(OCN1C(=O)c2ccccc2C1=O)c1cccc(S(=O)(=O)N2CCOCC2)c1	none
CCN(CC)S(=O)(=O)c1ccc(C(=O)NNC(=O)C2CCN(S(=O)(=O)c3ccc(Cl)cc3)CC2)cc1	none
COc1ccccc1N1C(=O)c2cccc3c(N(C)CCO)ccc(c23)C1=O	IDE cell inh 44.5 | IDE cell inh cf 46.6 | HEK293 tox inactive
COc1ccccc1[C@@]1(C)ON(c2ccccc2C(F)(F)F)C1=O	none (no result: TPT1 inh)
O=C(CC1Sc2ccccc2NC1=O)Nc1cccc(-c2nnc3n2CCCCC3)c1 (stereo not given)	IDE cell inh 16.5 | IDE cell inh cf inactive | HEK293 tox inactive
O=C(N/N=C/c1ccc(-c2cccc([N+](=O)[O-])c2)o1)[C@H]1C[C@@H]1c1ccccc1	none
COC(=O)Cn1c(=NC(=O)c2cc(OC)cc(OC)c2)sc2cc(OC)ccc21	IDE cell inh 16.1 | IDE cell inh cf inactive | HEK293 tox inactive
CCCC(=O)N1CCN(c2nc3ccc(CC)cc3s2)CC1	IDE cell inh 19.4 | IDE cell inh cf inactive | HEK293 tox inactive
O=C(COc1ccc(Cl)cc1Cl)NC(=S)Nc1ccccc1C(=O)O	none (no result: CSN inh, Rpn11 block, IDE cell activ, HNF4A DNA FP)
CC1CCN(c2c(NCc3ccc(C(=O)N4CCN(C5CCCCC5)CC4)cc3)c(=O)c2=O)CC1	none
CC(C)c1ccc(NC(=O)CSc2nnc(-c3ccccn3)n2C)cc1	IDE cell inh 18.9 | IDE cell inh cf inactive | HEK293 tox inactive
O=C(NCCN1CCOCC1)c1ccc(-c2ccccc2)cc1	IDE cell inh 18.6 | IDE cell inh cf inactive | HEK293 tox inactive
O=C(Nc1ccccc1SCC1CSc2nc3ccccc3c(=O)n21)c1ccccc1 (stereo not given)	IDE cell inh 18.2 | IDE cell inh cf inactive | HEK293 tox inactive
Cc1cccc(S(=O)(=O)c2c(N)n(/N=C/c3ccco3)c3nc4ccccc4nc23)c1	none
Cc1ccccc1COc1ccc(/C(O)=C2/C(=O)C(=O)N(CCCn3ccnc3)C2c2ccco2)cc1 (stereo not given)	IDE cell inh 17.6 | IDE cell inh cf inactive | HEK293 tox inactive
COc1ccc(NC(=O)CSc2nnc(CN3CCOCC3)n2C)cc1Cl	IDE cell inh 22.2 | IDE cell inh cf 22.6 | HEK293 tox inactive | FP fluor counter inactive
OC1c2cc(Br)ccc2N=C2CCCN21 (stereo not given)	none
CCOc1ccc(-c2c(C)sc3nc[nH]c(=O)c23)cc1	none
CC1CCN(c2c(NCc3ccc(C(=O)N4c5ccccc5CC4C)cc3)c(=O)c2=O)CC1 (stereo not given)	IDE cell inh 37.6 | IDE cell inh cf 32.5 | HEK293 tox inactive
Cc1cc(N2CCN(c3nc4ccccc4s3)CC2)n2ncnc2n1	IDE cell inh 16.8 | IDE cell inh cf inactive | HEK293 tox 75.5
Cc1ccccc1N1C(=O)c2cccc3c(N(C)CCO)ccc(c23)C1=O	IDE cell inh 46.8 | IDE cell inh cf 68.4 | HEK293 tox inactive
COc1cc(C(=O)NCC(=O)OCc2ccccc2Cl)cc(OC)c1OC	none
O=C1OCc2ccc([N+](=O)[O-])cc21	none (no result: IDE cell inh, TPT1 inh)
CCN1/C(=C\C(=S)Nc2ccccc2)Sc2ccccc21	IDE cell inh 21.2 | IDE cell inh cf inactive | HEK293 tox inactive
COc1cc(OC)c(C(=O)OCC(=O)NCC2CCCCC2)cc1OC	none (no result: IDE cell inh, TPT1 inh)
COC(=O)c1cc(NC(=O)CSc2nnc(CN3CCOCC3)n2C)ccc1Cl	IDE cell inh 21.3 | IDE cell inh cf inactive | HEK293 tox inactive
COc1ccc(Cl)cc1NC(=O)CSc1nnc(CN2CCOCC2)n1-c1ccc(Cl)cc1	IDE cell inh 17.8 | IDE cell inh cf inactive | HEK293 tox inactive
O=c1c(Cl)c(NCc2ccccc2Cl)cnn1C12CC3CC(CC(C3)C1)C2	IDE cell inh 34.2 | IDE cell inh cf 18.7 | HEK293 tox 40.1
N#C/C(=C(/O)CSc1ccccn1)c1nc2ccccc2s1	IDE cell inh 30.4 | IDE cell inh cf inactive | HEK293 tox inactive
CC(C)CCNc1ncnc2c1cnn2Cc1ccccc1Cl	IDE cell inh 21.3 | IDE cell inh cf inactive | HEK293 tox inactive
COc1ccc(/C=c2\sc3nc(=O)c(C)nn3c2=O)c(OC)c1	none
Cc1cccc(NC(=O)CNC(=O)Cc2ccc3c(c2)OCCO3)c1C	none (no result: TPT1 inh)
CC(=O)N/N=C/c1cc(C(C)(C)C)cc(/C=N/NC(C)=O)c1O	IDE cell inh 47.8 (no result: IDE cell activ) | IDE cell inh cf 29.4 | HEK293 tox inactive
NC(=O)NC(=O)CC1S/C(=N/N=C2\CSC(=O)N2)NC1=O (stereo not given)	none
Cc1cc(C(=O)OCC(=O)NCc2ccc(Cl)cc2)c(C)o1	none
